Assay results taken from ChEMBL document CHEMBL1123678, “Octahydropyrazino[2',3':3,4]pyrido[1,2-a]indoles. A new class of potent antihypertensive agents” (1987).

How the values were obtained:
[1] = system: Rattus norvegicus; test: Vasopressor responses to epinephrine as a measure of the alpha-1-adrenoceptor blocking activity at 10 mg/kg administered orally was reported to be reveresed; assay type: functional, organism-based; parameters: dose 10 mg/kg
[2] = system: Rattus norvegicus; test: Antihypertensive activity was determined in cannulated spontaneously hypertensive rats(SHR) and marked bradycardia was reported at a dose of 10 mg/kg; assay type: functional, organism-based; parameters: dose 10 mg/kg
[3] = system: Rattus norvegicus; test: Vasopressor responses to epinephrine as a measure of the alpha-1-adrenoceptor blocking activity at 5 mg/kg administered orally was reported to be reveresed; assay type: functional, organism-based; parameters: dose 5 mg/kg
[4] = system: Rattus norvegicus; test: Antihypertensive activity was determined in cannulated spontaneously hypertensive rats(SHR) and marked bradycardia was reported at a dose of 5 mg/kg; assay type: functional, organism-based; parameters: dose 5 mg/kg
[5] = system: Rattus norvegicus; test: Antihypertensive activity was determined in cannulated spontaneously hypertensive rats(SHR) and maximum decrease of mean arterial blood pressure (MABP) at 5 mg/kg oral dose; assay type: functional, Artery
Summary of the method: (§1)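 Cannulated SHR given compound by gastric gavage in 0.5% methylcellulose (5 mL/kg), doses 0.1–50 mg/kg, 4–8 animals per dose, after 1-h equilibration. MABP recorded for 4 h; maximal % decrease reported with time to peak effect. Significance by two-way analysis of variance.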

[6] = system: Rattus norvegicus; test: Antihypertensive activity was determined in cannulated spontaneously hypertensive rats(SHR) and maximum decrease of mean arterial blood pressure (MABP) at 10 mg/kg oral dose; assay type: functional, Artery; summary of the method: as §1
[7] = system: Rattus norvegicus; test: Antihypertensive activity was determined in cannulated spontaneously hypertensive rats(SHR) and maximum decrease of mean arterial blood pressure (MABP) at 1 mg/kg oral dose; assay type: functional, Artery; summary of the method: as §1
[8] = system: Rattus norvegicus; test: Vasopressor responses to epinephrine as a measure of the alpha-1-adrenoceptor blocking activity at 1 mg/kg administered orally was reported to be reveresed; assay type: functional, organism-based; parameters: dose 1 mg/kg
[9] = system: Rattus norvegicus; test: Antihypertensive activity was determined in cannulated spontaneously hypertensive rats(SHR) and maximum decrease of mean arterial blood pressure (MABP) at 50 mg/kg oral dose; assay type: functional, Artery; summary of the method: as §1
[10] = system: Rattus norvegicus; test: Antagonism of vasopressor responses to epinephrine as a measure of the alpha-1-adrenoceptor blocking activity at 50 mg/kg administered orally was reported to be reversed; assay type: functional, organism-based; parameters: dose 50 mg/kg

For `CCN1CCN(CC)[C@H]2c3c(C)c4ccccc4n3CC[C@@H]21.Cl.Cl`, the Activity [1] was “Vasopressor response reveresed”, the HR [2] was “Heart rate response was reported to be reduce by 10-25% after 4 hr at a dose of 25 mg/kg” and the Activity [3] was “Vasopressor response reveresed”. For the same molecule, the HR [4] was “Heart rate response was reported to be reduce by 10-25% after 4 hr at a dose of 25 mg/kg”, the “Decrease in MABP” value [5] was 28% and the “Decrease in MABP” value [6] was 32%. For the same molecule, the “Decrease in MABP” value [7] was 14% and the Activity [8] was “Vasopressor response reveresed”.

For `CCN1CCN(CCOc2ccccc2)C2CCn3c(c(C)c4ccccc43)C21.Cl.Cl` (stereo not given), the “Decrease in MABP” value [9] was 22% and the Activity [10] was “Antagonism reversed”.
